Measured values from the array DNA melting data of Ke et al. (doi:10.1101/2024.01.08.574731).

How the values were obtained:
[1] = melting temperature; fluorescence melt of hairpins on a sequencing array, two-state fit, raised by 9.35 °C to match UV melts; conditions: sodium 0.088 M
Method in brief: (§1)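 On a sequenced MiSeq flow cell, library hairpins with annealed Cy3 and quencher oligos were imaged for Cy3 fluorescence in 2.5 °C steps up to 60 °C, in 50 mM Na-HEPES pH 8.0, 25 mM NaCl. Normalisation used pre-quench Cy3 and control constructs. Bootstrapped two-state fits gave melting temperature and folding enthalpy, combined by inverse variance across four replicates and with fitted temperatures raised by 9.35 °C to match UV melts.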

[2] = folding enthalpy; higher = less favourable; fluorescence melt of hairpins on a sequencing array, two-state fit; conditions: sodium 0.088 M
Method in brief: as §1

Sequence | Tm [1] | folding enthalpy [2]
GCTTTCGAAAGAACGAGC ((((((....)))..))) | 28.9 °C | -15.1 kcal/mol
GCTTTCGCGAAAGCGAGC (((..(((....)))))) | 48.9 °C | -10.6 kcal/mol
GCTTTCTCGAAAGAGAGC (((..(((....)))))) | 33 °C | -17.8 kcal/mol
GCTTTGCGAAAGCACGGC ((..(((....)))..)) | 41.7 °C | -16.6 kcal/mol
GCTTTGCGAAAGCAGCGC ((..(((....)))..)) | 48.6 °C | -16.7 kcal/mol
GCTTTGCGAAAGCCAAGC ((((.((....)).)))) | 52.6 °C | -23 kcal/mol
GCTTTGCGAAAGCGATGC ((.(.((....)).).)) | 46.5 °C | -19.2 kcal/mol
GCTTTGCGAAAGCGGAGC (((..((....))..))) | 53.6 °C | -17.3 kcal/mol
GCTTTGCGAAAGCGTAGC (((..((....))..))) | 37.2 °C | -19.6 kcal/mol
GCTTTGCGAAAGCTTAGC (((..((....))..))) | 55.2 °C | -16.7 kcal/mol
GCTTTGGGAAACCAAAAC (.(((((....))))).) | 31.3 °C | -19.8 kcal/mol
GCTTTTCCGAAAGGAAGC (((..(((....)))))) | 33.7 °C | -10.7 kcal/mol
GCTTTTGCGAAAGCAAGC (((..(((....)))))) | 35 °C | -10.3 kcal/mol
GGAAAAGGAAACTTTCCC ((.((((....)))).)) | 27.8 °C | -13.1 kcal/mol
GGAAAAGGAAACTTTTTC (.(((((....))))).) | 33 °C | -20.6 kcal/mol
GGAAACCGAAAGGTATCC (((.(((....))).))) | 48.4 °C | -22.7 kcal/mol
GGAAACGAAAGTTATCC ((((((....))).))) | 31.9 °C | -12.1 kcal/mol

Sequence | Tm [1] | folding enthalpy [2]
GGAAACGAAAGTTCTCC ((((((....))).))) | 35.8 °C | -16.8 kcal/mol
GGAAACGAAAGTTTATCC ((((((....)))..))) | 25.6 °C | -12.3 kcal/mol
GGAAACGAAAGTTTTTCC ((((((....)))..))) | 30.6 °C | -10.8 kcal/mol
GGAAACGGAAACGTCTCC (((.(((....))).))) | 37.2 °C | -23.6 kcal/mol
GGAAAGCGAAAGCTTCC (((.(((....)))))) | 53.7 °C | -18.1 kcal/mol
GGAAAGGAAACTTTCC ((((((....)))))) | 50 °C | -29.9 kcal/mol
GGAAAGGGAAACCCTTCC ((((.((....)).)))) | 40 °C | -23.1 kcal/mol
GGAAATACGAAAGTATCC (((..(((....)))))) | 30.8 °C | -11.3 kcal/mol
GGAAATGGAAACATCTCC (((.(((....))).))) | 25.1 °C | -9.93 kcal/mol
GGAAATGGAAACATTTTC (.(((((....))))).) | 38.5 °C | -33.7 kcal/mol
GGAAATGGAAACGTTTCC (((((.(....).))))) | 44.1 °C | -19.2 kcal/mol
GGAACACCGAAAGGTTCC (((..(((....)))))) | 42.2 °C | -18.4 kcal/mol
GGAACAGGAAACTATTCC ((((.((....)).)))) | 24.7 °C | -13.4 kcal/mol
GGAACCGAAAGGTCATCC ((((((....)))..))) | 28.6 °C | -10.8 kcal/mol
GGAACCGAAAGGTGATCC ((((((....)))..))) | 42.8 °C | -14 kcal/mol
GGAACCGAAAGGTGGTCC ((((((....)))..))) | 35.4 °C | -14.7 kcal/mol
GGAACCGGAAACGGTTTC (.(((((....))))).) | 54.5 °C | -21.3 kcal/mol
